The target of experiment [1] is Histamine H3 receptor (Mus musculus) (UniProt P58406). The experiment in a line: In vivo effects in mice against H3 receptor on N6-methylhistamine levels in brain (following oral dosing of compound). Type of experiment: functional, organism-based. Summed up: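 Swiss mice fasted 24 h, dosed orally; decapitated 90 min later and cerebral cortex homogenized in ice-cold 0.4 M perchloric acid. Nτ-methylhistamine measured by radioimmunoassay.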

Experiment [2] has as its target T1, Histamine H3 receptor (Homo sapiens, UniProt Q9Y5N1). In words: Displacement of [125I]iodoproxyfan from human histamine H3 receptor expressing CHO cells. The class given is cell-based. Background: In a radioligand displacement assay an active substance lowers the binding of a labelled ligand.
The target of experiment [3] is Histamine H3 receptor (Cavia porcellus, UniProt Q9JI35). In words: Potency at histamine H3 receptor subtype, was tested on guinea pig right ileum. Type of experiment: tissue-based. The following applies: read-out: pA2 (converted).
Sequence of Histamine H3 receptor (Cavia porcellus, UniProt Q9JI35) (Q9JI35 whole entry): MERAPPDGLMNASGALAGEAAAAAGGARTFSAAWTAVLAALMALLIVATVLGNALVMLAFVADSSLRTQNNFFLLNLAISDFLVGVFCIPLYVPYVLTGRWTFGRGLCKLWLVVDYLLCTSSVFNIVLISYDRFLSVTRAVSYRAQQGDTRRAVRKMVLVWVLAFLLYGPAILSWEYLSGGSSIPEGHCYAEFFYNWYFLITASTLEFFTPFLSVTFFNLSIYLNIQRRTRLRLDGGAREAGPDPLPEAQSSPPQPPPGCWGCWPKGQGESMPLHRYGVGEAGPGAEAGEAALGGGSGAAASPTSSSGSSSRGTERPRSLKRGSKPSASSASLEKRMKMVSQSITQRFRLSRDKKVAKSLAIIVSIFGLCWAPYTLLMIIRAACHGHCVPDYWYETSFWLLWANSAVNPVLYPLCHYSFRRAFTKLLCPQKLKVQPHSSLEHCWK
For experiment [4], the target named is Histamine H2 receptor (Cavia porcellus, UniProt P47747). In words: Potency at histamine H2 receptor subtype, was tested on guinea pig right atrium. The class given is tissue-based, Cardiac atrium. To be noted: read-out: pA2 (converted).
Sequence of Histamine H2 receptor (P47747 whole entry): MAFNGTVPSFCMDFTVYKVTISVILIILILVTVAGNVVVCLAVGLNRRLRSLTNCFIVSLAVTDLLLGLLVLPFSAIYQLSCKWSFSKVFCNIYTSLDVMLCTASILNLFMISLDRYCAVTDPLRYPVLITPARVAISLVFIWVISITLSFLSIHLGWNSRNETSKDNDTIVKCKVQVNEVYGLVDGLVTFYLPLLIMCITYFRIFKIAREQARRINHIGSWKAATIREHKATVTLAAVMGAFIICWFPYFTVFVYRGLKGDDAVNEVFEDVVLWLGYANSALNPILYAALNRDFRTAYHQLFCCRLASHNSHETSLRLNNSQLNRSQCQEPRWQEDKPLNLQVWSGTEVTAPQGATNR
The target in experiment [5] is Histamine H1 receptor (Cavia porcellus, UniProt P31389). In words: Potency at histamine H1 receptor subtype, was tested on guinea pig right ileum. Type of experiment: tissue-based. To be noted: read-out: pA2 (converted).
Sequence of Histamine H1 receptor (P31389 whole entry): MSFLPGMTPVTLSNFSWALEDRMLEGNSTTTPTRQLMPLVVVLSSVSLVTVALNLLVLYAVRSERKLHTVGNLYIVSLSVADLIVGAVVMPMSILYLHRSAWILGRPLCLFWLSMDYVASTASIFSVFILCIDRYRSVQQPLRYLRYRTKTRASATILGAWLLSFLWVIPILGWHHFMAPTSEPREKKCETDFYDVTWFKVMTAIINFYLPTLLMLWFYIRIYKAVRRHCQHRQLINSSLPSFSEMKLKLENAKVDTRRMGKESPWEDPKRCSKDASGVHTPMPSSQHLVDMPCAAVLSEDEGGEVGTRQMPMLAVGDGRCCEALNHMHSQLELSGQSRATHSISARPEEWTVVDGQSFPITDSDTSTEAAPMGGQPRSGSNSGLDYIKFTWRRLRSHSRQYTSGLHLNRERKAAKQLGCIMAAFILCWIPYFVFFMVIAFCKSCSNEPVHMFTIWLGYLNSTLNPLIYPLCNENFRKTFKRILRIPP
Experiment [6] deals with Histamine N-methyltransferase (Rattus norvegicus, UniProt Q01984). In words: Compound was tested against histamine N-methyl-transferase in rat brain [EC 2.1.1.8](relative weak affinity on rat enzyme). Type of experiment: tissue-based.
Sequence of Histamine N-methyltransferase (Q01984 whole entry): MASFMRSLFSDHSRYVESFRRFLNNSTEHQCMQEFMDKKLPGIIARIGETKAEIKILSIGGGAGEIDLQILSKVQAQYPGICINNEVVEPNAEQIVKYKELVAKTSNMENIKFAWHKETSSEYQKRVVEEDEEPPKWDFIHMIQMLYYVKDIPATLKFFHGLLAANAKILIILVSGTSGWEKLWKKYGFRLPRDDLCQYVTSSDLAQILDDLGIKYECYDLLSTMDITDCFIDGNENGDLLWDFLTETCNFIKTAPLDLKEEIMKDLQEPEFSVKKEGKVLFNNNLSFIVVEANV
Experiment [7] addresses T1, Histamine H3 receptor. The experiment in a line: biochemical.

Sequence of Histamine H3 receptor (Mus musculus) (P58406 whole entry): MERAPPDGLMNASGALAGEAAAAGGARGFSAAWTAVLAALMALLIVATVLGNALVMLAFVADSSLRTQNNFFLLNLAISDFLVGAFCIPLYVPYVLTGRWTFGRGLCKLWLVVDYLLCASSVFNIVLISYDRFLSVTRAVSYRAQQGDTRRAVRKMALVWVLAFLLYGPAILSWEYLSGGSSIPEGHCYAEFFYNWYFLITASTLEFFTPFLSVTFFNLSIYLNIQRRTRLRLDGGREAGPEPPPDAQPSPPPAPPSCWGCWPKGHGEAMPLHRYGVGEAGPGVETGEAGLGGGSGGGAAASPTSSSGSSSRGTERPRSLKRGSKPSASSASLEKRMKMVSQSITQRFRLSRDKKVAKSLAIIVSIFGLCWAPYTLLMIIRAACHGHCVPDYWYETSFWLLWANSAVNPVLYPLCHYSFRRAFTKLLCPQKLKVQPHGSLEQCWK
T1 sequence (Q9Y5N1 whole entry): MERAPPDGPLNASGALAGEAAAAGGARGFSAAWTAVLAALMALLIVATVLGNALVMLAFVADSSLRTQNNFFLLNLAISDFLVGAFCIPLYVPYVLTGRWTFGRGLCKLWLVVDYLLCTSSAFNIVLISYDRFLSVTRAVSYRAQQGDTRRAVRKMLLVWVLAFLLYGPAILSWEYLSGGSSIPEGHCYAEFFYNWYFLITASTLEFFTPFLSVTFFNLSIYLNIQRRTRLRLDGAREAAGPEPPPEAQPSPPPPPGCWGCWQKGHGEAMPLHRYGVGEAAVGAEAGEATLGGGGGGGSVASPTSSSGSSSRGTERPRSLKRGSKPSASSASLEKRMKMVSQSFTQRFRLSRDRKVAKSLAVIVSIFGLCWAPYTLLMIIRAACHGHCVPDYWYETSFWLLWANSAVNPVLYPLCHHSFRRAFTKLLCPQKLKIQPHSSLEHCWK

Usually ED50 stands for the dose at which the effect has come halfway, by size or by number of responders. Read a high ED50 as weaker potency. One may read the Ki as the equilibrium dissociation constant of an inhibitor or competing ligand from its target. A low value points to higher affinity. Molecule `Clc1ccc(OCc2ccc(CN3CCCCC3)cc2)cc1Cl` displayed a 50% effective dose (ED50) in experiment [1] above 10 mg/kg. In experiment [2], this molecule gave an inhibition constant (Ki) of 167 nM.

`c1cn(-c2ccc(OCc3ccc(CN4CCCCC4)cc3)cc2)cn1` yielded a 50% effective dose (ED50) in experiment [1] of 4 mg/kg. Moreover, in experiment [2], the affinity corresponds to a Ki of 27 nM. Besides, in experiment [3], the Kb is 15.8 nM.

What is called IC50 is the point on the concentration scale where inhibition reaches its midpoint. For `CC(=O)c1ccc(OCc2ccc(CN3CCCCC3)cc2)cc1`, in experiment [1], the ED50 is 3.9 mg/kg. The Ki in experiment [2] is 84 nM. Besides, the Kb in experiment [3] was 61.7 nM; in experiment [4], 10200 nM; in experiment [5], 4570 nM. Also, in experiment [6], the half-maximal inhibitory concentration (IC50) was found to be 10400 nM.

In the case of `COc1ccc(OCc2ccc(CN3CCCCC3)cc2)cc1`, the ED50 in experiment [1] came out at 20 mg/kg. Affinity in experiment [2] was put at a Ki of 119 nM.

The molecule `CC(=O)c1ccc(OCc2ccc(CN3CCCCCC3)cc2)cc1` yielded an ED50 in experiment [1] of 4.3 mg/kg. Besides, the Ki in experiment [2] was 37 nM. Besides, the Kb in experiment [3] is 30.9 nM.

Molecule `CC(C)c1ccc(OCc2ccc(CN3CCCCC3)cc2)cc1` returned a median effective dose (ED50) in experiment [1] of 3 mg/kg. Further, the Ki in experiment [2] worked out at 253 nM.

Regarding `Cc1cc(OCc2ccc(CN3CCCCC3)cc2)ccc1Cl`, the ED50 in experiment [1] is above 10 mg/kg. In experiment [2], affinity was put at a Ki of 42 nM.

Molecule `CC(=O)c1ccc(OCCCc2c[nH]cn2)cc1` returned an ED50 in experiment [1] of 0.24 mg/kg. Also, the affinity in experiment [2] corresponds to a Ki of 87 nM.

On to `CCc1ccc(OCc2ccc(CN3CCCCC3)cc2)cc1`, for which, in experiment [1], it took a dose of 2.2 mg/kg to reach the 50% effect level (ED50). In experiment [2], this molecule gave a Ki of 163 nM.

For `c1ccc(NCc2ccc(OCc3ccc(CN4CCCCC4)cc3)cc2)cc1`, the ED50 in experiment [1] was 10 mg/kg. The inhibitory constant (Ki) in experiment [2] came out at 90 nM.

`c1cc(CN2CCCCC2)ccc1COc1ccc(C2CCCC2)cc1` had an ED50 in experiment [1] of 3.1 mg/kg. Further, affinity in experiment [2] was put at a Ki of 201 nM.

As for `CCCOc1ccc(OCc2ccc(CN3CCCCC3)cc2)cc1`, it took a dose of 10 mg/kg to reach the 50% effect level in experiment [1] (ED50). In experiment [2], the affinity, expressed as Ki, was 88 nM.

In the case of `Cc1ccc(OCc2ccc(CN3CCCCC3)cc2)cc1`, it took a dose of 1.8 mg/kg to reach the 50% effect level in experiment [1] (ED50).

Molecule `c1ccc(Cc2ccc(OCc3ccc(CN4CCCCC4)cc3)cc2)cc1` had a 50% effective dose (ED50) in experiment [1] above 10 mg/kg. In experiment [2], this molecule yielded a Ki of 238 nM.

Regarding `FC(F)(F)c1ccc(OCc2ccc(CN3CCCCC3)cc2)cc1`, the median effective dose (ED50) in experiment [1] is above 10 mg/kg. Besides, the affinity in experiment [2], expressed as Ki, was 125 nM.

For `Cc1ccc(OCc2ccc(CN3CCCCC3)cc2)cc1C`, the ED50 in experiment [1] was found to be 4.8 mg/kg. Moreover, the Ki in experiment [2] was 149 nM.

`CCCCCc1ccc(OCc2ccc(CN3CCCCC3)cc2)cc1` showed an ED50 in experiment [1] of 3 mg/kg.

For the molecule `CCCc1ccc(OCc2ccc(CN3CCCCC3)cc2)cc1`, in experiment [1], the 50% effect level (ED50) was put at a dose of 4.3 mg/kg. The same molecule gave an inhibition constant Ki in experiment [2] of 257 nM.

`c1ccc(COc2ccc(OCc3ccc(CN4CCCCC4)cc3)cc2)cc1` gave an ED50 in experiment [1] above 30 mg/kg. This molecule also came in with a Ki in experiment [2] of 550 nM.

`O=C(c1ccc(OCc2ccc(CN3CCCCC3)cc2)cc1)C1CC1`: the ED50 in experiment [1] was found to be 5.9 mg/kg. This molecule registered a Ki in experiment [2] of 66 nM.

In experiment [1], `Fc1cc(OCc2ccc(CN3CCCCC3)cc2)ccc1Cl` yielded an ED50 above 10 mg/kg. The molecule further showed a Ki in experiment [2] of 95 nM.

In the case of `C(=C\c1ccc(OCc2ccc(CN3CCCCC3)cc2)cc1)/c1ccccc1`, the 50% effective dose (ED50) in experiment [1] was above 10 mg/kg. For the same molecule, the affinity in experiment [2] corresponds to a Ki of 761 nM.

In the case of `Ic1ccc(OCc2ccc(CN3CCCCC3)cc2)cc1`, the median effective dose (ED50) in experiment [1] is above 10 mg/kg. Besides, affinity in experiment [2] was put at a Ki of 107 nM.

The molecule `CC(=O)c1ccc(OCc2ccc(CN3CCCC3)cc2)cc1` came in with an ED50 in experiment [1] of 1.9 mg/kg. In addition, the Ki in experiment [2] is 26 nM. Also, the figures for the Kb in experiment [3], in experiment [4] and in experiment [5] were 18.2 nM, 7760 nM and 9330 nM, respectively.

Consider `O=[N+]([O-])c1ccc(OCCCCCN2CCCC2)cc1`, for which the ED50 in experiment [1] amounted to 1.1 mg/kg. In addition, affinity in experiment [7] was put at a Ki of 39 nM.

Turning to `c1cc(CN2CCCCC2)ccc1COc1ccc2c(c1)CCCC2`, the ED50 in experiment [1] was 3.5 mg/kg. In addition, the affinity in experiment [2], expressed as Ki, was 92 nM.

`O=C(c1ccc(OCc2ccc(CN3CCCCC3)cc2)cc1)C1CCCC1` displayed an ED50 in experiment [1] of 2.8 mg/kg. The Ki in experiment [2] was found to be 157 nM. In addition, in experiment [3], the Kb is 30.9 nM.

The molecule `Fc1ccc(OCc2ccc(CN3CCCCC3)cc2)cc1` yielded an ED50 in experiment [1] of 15 mg/kg. In experiment [2], this molecule gave a Ki of 123 nM.

Molecule `Cc1cccc(OCc2ccc(CN3CCCCC3)cc2)c1` had a median effective dose (ED50) in experiment [1] of 20 mg/kg. The molecule also gave a Ki in experiment [2] of 334 nM.

`c1ccc(OCc2ccc(CN3CCCCC3)cc2)cc1` returned an ED50 in experiment [1] of 30 mg/kg. Further, the affinity in experiment [2], expressed as Ki, was 227 nM.

In turn, `c1ccc(Oc2ccc(OCc3ccc(CN4CCCCC4)cc3)cc2)cc1` had a median effective dose (ED50) in experiment [1] above 10 mg/kg. The affinity in experiment [2], expressed as Ki, was 530 nM.

`CO/N=C(\C)c1ccc(OCc2ccc(CN3CCCCC3)cc2)cc1`: the ED50 in experiment [1] came to 6.4 mg/kg. In experiment [2], this molecule yielded an inhibitory constant (Ki) of 129 nM. The Kb in experiment [3] was 288 nM; in experiment [4], 3980 nM; in experiment [5] it was 3470 nM.

`c1cc(CN2CCCCC2)ccc1COc1ccc(CN2CCCCC2)cc1`: the ED50 in experiment [1] is 9.6 mg/kg. For the same molecule, in experiment [2], the inhibition constant (Ki) was 2.8 nM. In addition, the Kb in experiment [3] is 38 nM.

In experiment [1], `CCN(CC)Cc1ccc(COc2ccc(C(C)=O)cc2)cc1` returned an ED50 of 3.4 mg/kg. Further, the Ki in experiment [2] was 91 nM.

Molecule `C/C(=N\O)c1ccc(OCc2ccc(CN3CCCCC3)cc2)cc1` displayed an ED50 in experiment [1] of 5 mg/kg. The molecule also registered a Ki in experiment [2] of 55 nM. Moreover, the Kb was 85.1 nM in experiment [3], 14100 nM in experiment [4] and 7940 nM in experiment [5].

As for `c1ccc(CCc2ccc(OCc3ccc(CN4CCCCC4)cc3)cc2)cc1`, it took a dose of 30 mg/kg to reach the 50% effect level in experiment [1] (ED50). In experiment [2], this molecule yielded a Ki of 890 nM.

As to `Clc1ccc(OCc2ccc(CN3CCCCC3)cc2)cc1`, in experiment [1], the ED50 was above 10 mg/kg. The molecule further gave a Ki in experiment [2] of 124 nM.

Regarding `c1cc(CN2CCCCC2)ccc1COc1ccc2c(c1)CCC2`, the 50% effect level in experiment [1] (ED50) was put at a dose of 1.9 mg/kg. Moreover, the Ki in experiment [2] turned out to be 87 nM.

As for `CCCCc1ccc(OCc2ccc(CN3CCCCC3)cc2)cc1`, the ED50 in experiment [1] was determined as 2.8 mg/kg. The same molecule displayed a Ki in experiment [2] of 169 nM.

As to `Brc1ccc(OCc2ccc(CN3CCCCC3)cc2)cc1`, the ED50 in experiment [1] was above 10 mg/kg. The molecule further had a Ki in experiment [2] of 114 nM.

The record behind these values is ChEMBL document CHEMBL1136767, “Novel nonimidazole histamine H3 receptor antagonists: 1-(4-(phenoxymethyl)benzyl)piperidines and related compounds” (J Med Chem, 2003).
